≈ marks a conversion by molar mass, not a printed value.
Test system: Staphylococcus aureus
Assay: Antibacterial activity against hospital-acquired methicillin-resistant Staphylococcus aureus 56 by microdilution method
Type: functional
Summary of the method: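 Tigecycline MIC measured in triplicate by broth microdilution following CLSI guidelines. Isolates were stored at −80°C in skim milk and subcultured twice on blood agar before testing.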

## CC(=O)NC[C@H]1CN(c2ccc(N3CCOCC3)c(F)c2)C(=O)O1 [LINEZOLID]
  MIC: 8 µg/mL (≈ 23.7 µM)
